Measured values reported in ChEMBL document CHEMBL5038578, “Design, Synthesis, and Biological Evaluation of Peptidomimetic Aldehydes as Broad-Spectrum Inhibitors against Enterovirus and SARS-CoV-2” (J Med Chem, 2022).

Experiments:
Enterovirus A71 = assay: Antiviral activity against Human enterovirus 71 BrCr infected in human RD cells assessed as reduction in virus-induced cytopathic effect incubated for 4 days by MTS/PMS assay; type: functional, organism-based; conditions: Enterovirus A, 96 h
Procedure, shortened: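 RD cells (2.5 × 10^4/well) adhered overnight, then infected with EV71 BrCr and given serial compound dilutions. Incubated 4 days, until full CPE in virus controls. Viability by MTS/PMS, absorbance at 498 nm after 1–2 h at 37 °C. Normalised to infected and uninfected untreated controls; EC50 by curve fitting.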

[1] = Inhibition of Human enterovirus 71 3C-like protease expressed in Escherichia coli BL21 (DE3) cells using Dacyl-KTSAVLQSGFRKMEEdans as fluorogenic substrate incubated for 10 mins by FRET assay; parameters: species or system Enterovirus A71
Procedure, shortened: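 EV71 3Cpro expressed with N-terminal His-SUMO2 tag, tag cut by SENP2, then purified on Ni-NTA, Q-Sepharose and Superdex200. Enzyme at 5 μM final, preincubated 10 min with serial compound dilutions in 25 mM Tris pH 8.0, 150 mM NaCl, 10% glycerol. Fluorescence read at ex 340/em 490 nm. IC50 (mean ± SD, ≥3 experiments) by nonlinear regression.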

[2] = Cytotoxicity against human RD cells assessed as reduction in cell viability measured after 4 days by MTS/PMS assay; type: toxicity, cell-based; conditions: time 4 day
[3] = Inhibition of SARS-CoV2 3C-like protease expressed in Escherichia coli BL21 (DE3) cells using Mca-AVLQSGFR-Lys(Dnp)-Lys-NH2 as fluorogenic substrate incubated for 10 mins by FRET assay; parameters: species or system Severe acute respiratory syndrome coronavirus 2
SARS-CoV-2 = assay: Antiviral activity against SARS Cov-2 infected in Vero E6 cells assessed as reduction in viral RNA replication measured 24 hrs post infection by qRT-PCR analysis; type: functional, organism-based; conditions: Severe acute respiratory syndrome coronavirus 2, Vero C1008, 24 h
[4] = Cytotoxicity against African green monkey Vero E6 cells assessed as reduction in cell viability incubated for 24 hrs by CCK8 assay; type: toxicity, cell-based, Vero C1008; conditions: chlorocebus sabaeus
Procedure, shortened: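 Vero E6 cells (2 × 10^4/well) exposed to graded compound concentrations for 24 h. Relative surviving cell number measured by CCK-8.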

enterovirus D68 = assay: Antiviral activity against Human enterovirus 68 infected in HeLa cells assessed as reduction in virus-induced cytopathic effect incubated for 4 days by MTS/PMS assay; type: functional, organism-based; conditions: Enterovirus D, 96 h
rhinovirus A2 = assay: Antiviral activity against wild type Rhinovirus-A02 infected in HeLa cells assessed as reduction in virus-induced cytopathic effect incubated for 3 days by MTS/PMS assay; type: functional, cell-based; conditions: Rhinovirus A, 72 h
[5] = Tmax in CD1 mouse at 5 mg/kg, sc measured after 24 hrs by LC-MS/MS analysis; type: ADME, organism-based; conditions: in vivo
Procedure, shortened: (§1)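 Male CD-1 mice, n = 3 per group. Compound given in DMSO/EtOH/PEG300/NaCl (5:5:40:50, v/v/v/v) at 20 mg/kg ip, 5 mg/kg sc or 5 mg/kg iv. Blood sampled at 0.05, 0.25, 0.75, 2, 4, 8 and 24 h after dosing. Compound concentration in serum quantified by LC-MS/MS.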

[6] = AUClast in CD1 mouse at 5 mg/kg, sc measured after 24 hrs by LC-MS/MS analysis; type: ADME, organism-based; parameters: route subcutaneous, dose 5 mg/kg, time 24 hrs; conditions: in vivo; procedure, shortened: as §1
[7] = Cmax in CD1 mouse at 5 mg/kg, sc measured after 24 hrs by LC-MS/MS analysis; type: ADME, organism-based; parameters: route subcutaneous, time 24 hrs, dose 5 mg/kg; conditions: in vivo; procedure, shortened: as §1
[8] = Mean residence time in CD1 mouse at 20 mg/kg, ip measured after 24 hrs by LC-MS/MS analysis; type: ADME, organism-based; conditions: in vivo; procedure, shortened: as §1
[9] = Cmax in CD1 mouse at 20 mg/kg, ip measured after 24 hrs by LC-MS/MS analysis; type: ADME, organism-based; parameters: route intraperitoneal, time 24 hrs, dose 20 mg/kg; conditions: in vivo; procedure, shortened: as §1
[10] = Mean residence time in CD1 mouse at 5 mg/kg, iv measured after 24 hrs by LC-MS/MS analysis; type: ADME, organism-based; conditions: in vivo; procedure, shortened: as §1
[11] = Volume of distribution at steady state in CD1 mouse at 5 mg/kg, iv measured after 24 hrs by LC-MS/MS analysis; type: ADME, organism-based; conditions: in vivo, read-out: Vdss; procedure, shortened: as §1
[12] = AUClast in CD1 mouse at 5 mg/kg, iv measured after 24 hrs by LC-MS/MS analysis; type: ADME, organism-based; parameters: route intravenous, time 24 hrs, dose 5 mg/kg; conditions: in vivo; procedure, shortened: as §1
[13] = Half life in CD1 mouse at 20 mg/kg, ip measured after 24 hrs by LC-MS/MS analysis; type: ADME, organism-based; conditions: in vivo; procedure, shortened: as §1
[14] = Half life in CD1 mouse at 5 mg/kg, sc measured after 24 hrs by LC-MS/MS analysis; type: ADME, organism-based; conditions: in vivo; procedure, shortened: as §1
[15] = Half life in CD1 mouse at 5 mg/kg, iv measured after 24 hrs by LC-MS/MS analysis; type: ADME, organism-based; conditions: in vivo; procedure, shortened: as §1
[16] = Clearance in CD1 mouse at 5 mg/kg, iv measured after 24 hrs by LC-MS/MS analysis; type: ADME, organism-based; conditions: in vivo; procedure, shortened: as §1
[17] = Mean residence time in CD1 mouse at 5 mg/kg, sc measured after 24 hrs by LC-MS/MS analysis; type: ADME, organism-based; conditions: in vivo; procedure, shortened: as §1
Coxsackievirus B3 = assay: Antiviral activity against Human coxsackievirus B3 infected in Vero cells assessed as reduction in plaque formation treated 2 hrs post viral infection and measured 3 to 4 days post-infection by Giemsa staining based plaque reduction assay; type: functional, organism-based; conditions: Enterovirus B
[18] = AUClast in CD1 mouse at 20 mg/kg, ip measured after 24 hrs by LC-MS/MS analysis; type: ADME, organism-based; parameters: route intraperitoneal, time 24 hrs, dose 20 mg/kg; conditions: in vivo; procedure, shortened: as §1
[19] = Tmax in CD1 mouse at 20 mg/kg, ip measured after 24 hrs by LC-MS/MS analysis; type: ADME, organism-based; conditions: in vivo; procedure, shortened: as §1
Coxsackievirus A21 = assay: Antiviral activity against Human coxsackievirus A21 infected in HeLa cells assessed as reduction in virus-induced cytopathic effect incubated for 3 days by MTS/PMS assay; type: functional, organism-based; conditions: Enterovirus C, 72 h
[20] = AUC (0 to infinity) in CD1 mouse at 20 mg/kg, ip measured after 24 hrs by LC-MS/MS analysis; type: ADME, organism-based; parameters: route intraperitoneal, dose 20 mg/kg, time 24 hrs; conditions: in vivo; procedure, shortened: as §1
[21] = AUC (0 to infinity) in CD1 mouse at 5 mg/kg, iv measured after 24 hrs by LC-MS/MS analysis; type: ADME, organism-based; parameters: route intravenous, dose 5 mg/kg, time 24 hrs; conditions: in vivo; procedure, shortened: as §1
rhinovirus B14 = assay: Antiviral activity against wild type Human rhinovirus B14 infected in HeLa cells assessed as reduction in virus-induced cytopathic effect incubated for 3 days by MTS/PMS assay; type: functional, organism-based; conditions: Rhinovirus B, 72 h
[22] = AUC (0 to infinity) in CD1 mouse at 5 mg/kg, sc measured after 24 hrs by LC-MS/MS analysis; type: ADME, organism-based; parameters: route subcutaneous, time 24 hrs, dose 5 mg/kg; conditions: in vivo; procedure, shortened: as §1

For `O=C[C@H](C[C@@H]1CCNC1=O)NC(=O)[C@H](Cc1ccccc1)NC(=O)c1cn2cc(Br)ccc2n1`, the EC50 (Enterovirus A71) was 0.36 µM, the IC50 [1] was 1.62 µM and the CC50 at 96 h [2] was greater than 100 µM.

`O=C[C@H](C[C@@H]1CCNC1=O)NC(=O)[C@H](Cc1ccccc1)NC(=O)c1ccc2ccc(Br)cc2n1` gave an IC50 [3] of 0.24 µM, an EC50 (Enterovirus A71) of 0.094 µM and an IC50 [1] of 3.22 µM. For the same molecule, the EC50 (SARS-CoV-2) was 0.35 µM, the CC50 at 96 h [2] was 46.2 µM and the CC50 at 24 h [4] was 823 µM.

In the case of `O=C[C@H](C[C@@H]1CCNC1=O)NC(=O)[C@H](Cc1ccccc1)NC(=O)c1cc2ccccc2[nH]1`, the IC50 [3] is reported as 0.034 µM, the EC50 (enterovirus D68) is reported as 0.03 µM and the EC50 (Enterovirus A71) is reported as 0.03 µM. The EC50 (rhinovirus A2) was 1.62 µM, the Tmax [5] was 0.58 h and the IC50 [1] was 2.36 µM. For the same molecule, the AUC(0-t) at 24 h [6] was 3570 ng·h/mL, the Cmax [7] was 2760 ng/mL and the EC50 (SARS-CoV-2) was 0.29 µM. The MRT [8] was 1.69 h, the Cmax [9] was 14600 ng/mL and the MRT [10] was 1.42 h. The Vd [11] was 4.12 L/kg, the AUC(0-t) at 24 h [12] was 1730 ng·h/mL and the half-life [13] was 5.36 h. It also gave a half-life [14] of 4.96 h, a CC50 at 96 h [2] greater than 100 µM and a half-life [15] of 5.85 h. For the same molecule, the clearance [16] was 48 mL/min/kg, the MRT [17] was 1.34 h and the EC50 (Coxsackievirus B3) was 4.19 µM. It also gave an AUC(0-t) at 24 h [18] of 16000 ng·h/mL, a Tmax [19] of 0.25 h and an EC50 (Coxsackievirus A21) of 0.43 µM. For the same molecule, the AUC(0-inf) [20] was 16100 ng·h/mL, the AUC(0-inf) [21] was 1740 ng·h/mL and the CC50 at 24 h [4] was 809 µM. The EC50 (rhinovirus B14) was 0.81 µM and the AUC(0-inf) [22] was 3580 ng·h/mL.

`O=C[C@H](C[C@@H]1CCNC1=O)NC(=O)[C@H](Cc1ccccc1)NC(=O)c1ccc2c(c1)OCO2` gave an IC50 [3] of 0.078 µM, an EC50 (Enterovirus A71) of 0.22 µM and an IC50 [1] of 1.47 µM. The EC50 (SARS-CoV-2) was 1.35 µM, the CC50 at 96 h [2] was greater than 100 µM and the CC50 at 24 h [4] was greater than 1000 µM.

For `CC(C)[C@H](NC(=O)c1cc2ccccc2[nH]1)C(=O)N[C@@H](Cc1ccccc1)C(=O)N[C@H](C=O)C[C@@H]1CCNC1=O`, the IC50 [3] was 0.068 µM, the EC50 (enterovirus D68) was 0.26 µM and the EC50 (Enterovirus A71) was 0.12 µM. The EC50 (rhinovirus A2) was 1.02 µM, the IC50 [1] was 4.16 µM and the EC50 (SARS-CoV-2) was 4.22 µM. The CC50 at 96 h [2] was 72.5 µM, the EC50 (Coxsackievirus B3) was 9.15 µM and the EC50 (Coxsackievirus A21) was 0.51 µM. For the same molecule, the CC50 at 24 h [4] was greater than 1000 µM and the EC50 (rhinovirus B14) was 0.98 µM.

Molecule `Cc1cc(C(=O)N[C@H](C(=O)N[C@@H](Cc2ccccc2)C(=O)N[C@H](C=O)C[C@@H]2CCNC2=O)C(C)C)no1` has an IC50 [3] of 0.067 µM, an EC50 (Enterovirus A71) of 0.09 µM and an IC50 [1] of 6.73 µM. The EC50 (SARS-CoV-2) was greater than 2 µM, the CC50 at 96 h [2] was greater than 100 µM and the CC50 at 24 h [4] was greater than 1000 µM.

`CC(C)[C@H](NC(=O)c1cc2ccccc2o1)C(=O)N[C@@H](Cc1ccccc1)C(=O)N[C@H](C=O)C[C@@H]1CCNC1=O` gave an IC50 [3] of 0.067 µM, an EC50 (Enterovirus A71) of 0.096 µM and an IC50 [1] of 2.43 µM. For the same molecule, the EC50 (SARS-CoV-2) was 5.62 µM, the CC50 at 96 h [2] was greater than 100 µM and the CC50 at 24 h [4] was greater than 1000 µM.

For `O=C[C@H](C[C@@H]1CCNC1=O)NC(=O)[C@H](Cc1ccccc1)NC(=O)c1ccc2occc2c1`, the IC50 [3] was 0.059 µM, the EC50 (Enterovirus A71) was 0.29 µM and the IC50 [1] was 2.37 µM. It also gave an EC50 (SARS-CoV-2) of 0.76 µM, a CC50 at 96 h [2] greater than 100 µM and a CC50 at 24 h [4] greater than 1000 µM.

Work on `O=C[C@H](C[C@@H]1CCNC1=O)NC(=O)[C@H](Cc1ccccc1)NC(=O)c1cccc2c1OCCO2` yielded an IC50 [3] of 0.097 µM, an EC50 (Enterovirus A71) of 0.77 µM and an IC50 [1] of 3.01 µM. It also gave an EC50 (SARS-CoV-2) of 8.21 µM, a CC50 at 96 h [2] greater than 100 µM and a CC50 at 24 h [4] greater than 1000 µM.

Work on `O=C[C@H](C[C@@H]1CCNC1=O)NC(=O)[C@H](Cc1ccccc1)NC(=O)c1ccc2c(c1)OCCO2` yielded an EC50 (Enterovirus A71) of 0.3 µM, an IC50 [1] of 2.21 µM and a CC50 at 96 h [2] greater than 100 µM.

Molecule `CC(C)[C@H](NC(=O)c1ccc2c(c1)OCCO2)C(=O)N[C@@H](Cc1ccccc1)C(=O)N[C@H](C=O)C[C@@H]1CCNC1=O` has an EC50 (Enterovirus A71) of 0.44 µM, an IC50 [1] of 4.04 µM and a CC50 at 96 h [2] greater than 100 µM.
